Source: ChEMBL document CHEMBL5705894, “SB1518, a novel macrocyclic pyrimidine-based JAK2 inhibitor for the treatment of myeloid and lymphoid malignancies” (Leukemia, 2011)
The source made the active and inactive calls. The rule behind the calls is not given here.

What was measured:
[1] = test system: Tyrosine-protein kinase JAK2 (Homo sapiens), O60674 [V617F]; details: SET2, dose 8-1000 nM, time 3.0 hrs
[2] = test system: MKN-7; assay: Antiproliferative activity against human MKN-7 cells assessed as inhibition of cell viability incubated for 48 hrs by CellTiterGlo assay; format: functional, cell-based; details: MKN-7, 48 h
Outline: (§1)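 Cells seeded at 30–50% confluency in 96-well plates, then treated the next day in triplicate at up to 10 μM for 48 h. Viability read by CellTiter-Glo luminescence. IC50 taken from fitted dose–response curves.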

[3] = test system: MCF7; assay: Antiproliferative activity against human MCF7 cells assessed as inhibition of cell viability incubated for 48 hrs by CellTiterGlo assay; format: functional, cell-based; details: MCF7, 48 h
Outline: as §1

[4] = biological target: Tyrosine-protein kinase JAK2 (Homo sapiens) (UniProt O60674); details: Jurkat, dose 40-1000 nM, time 3.0 hrs
[5] = test system: SNU-475; assay: Antiproliferative activity against human SNU-475 cells assessed as inhibition of cell viability incubated for 48 hrs by CellTiterGlo assay; format: functional, cell-based; details: SNU-475, 48 h
Outline: as §1

[6] = test system: A2780; assay: Antiproliferative activity against human A2780 cells assessed as inhibition of cell viability incubated for 48 hrs by CellTiterGlo assay; format: functional, cell-based; details: A2780, 48 h
Outline: as §1

[7] = test system: SET-2; assay: Anti-tumor activity against human SET2 cells xenografted in SCID Beige mouse assessed as tumor growth inhibition at 75 mg/kg, po administered for 18 days and measured twice a week relative to control; format: functional; details: SET-2, 432 h, time 18 day, read-out: TGI
Outline: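 SCID beige mice received 5 × 10^6 SET-2 cells subcutaneously in the right flank, in serum-free medium mixed 1:1 with Matrigel. Dosing began when tumors averaged about 280 mm3 (day 31). Oral gavage at 10 ml/kg for 18 consecutive days, 12 mice per group. Caliper volume = (w² × l)/2. Animals were killed 3 h after the final dose.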

[8] = test system: Tyrosine-protein kinase JAK2 (Homo sapiens), O60674 [V617F]; details: HEL 92.1.7, dose 8-1000 nM, time 3.0 hrs
[9] = test system: SET-2; assay: Induction of cell cycle arrest in human SET2 cells expressing JAK2 V617F mutant assessed as accumulation of cells at G0/1 phase incubated for 24 hrs by PI staining based flow cytometry; format: functional
Outline: (§2)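 Cells were fixed in 70% ice-cold ethanol and stained with propidium iodide, then analysed by flow cytometry for cell-cycle distribution.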

[10] = Antiproliferative activity against mouse 32D cells harboring JAK2 assessed as inhibition of cell viability incubated for 48 hrs by CellTiterGlo assay; format: functional, cell-based
Outline: as §1

[11] = test system: Tyrosine-protein kinase JAK2 (Homo sapiens), O60674 [V617F]; details: HEL 92.1.7, dose 1000.0 nM, time 3.0 hrs
[12] = test system: Mus musculus; assay: In vivo inhibition of JAK2 V617F mutant in SCID Beige mouse xenografted with human SET2 cells assessed as decreased STAT5 phosphorylation at Y694 by immunoblotting analysis; format: functional, organism-based; details: dose 75-150 mg/kg, route po
Outline: (§3)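 Subcutaneous SET-2 tumors in SCID beige mice. Single oral doses of 75 or 150 mg/kg were given at about 300 mm3 tumor size; in the chronic arm, dosing ran for 18 days. Tumors were collected 3 h post-dose, lysed, and immunoblotted for pJAK2 (Y1007/8) and pSTAT5.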

[13] = test system: Tyrosine-protein kinase JAK2 (Homo sapiens), O60674 [V617F]; details: HEL 92.1.7, dose 8-1000 nM, time 3.0 hrs; remark: listed apart in the source
[14] = test system: Tyrosine-protein kinase JAK2 (Homo sapiens), O60674 [V617F]; details: SET2, dose 1000.0 nM, time 3.0 hrs
[15] = test system: SET-2; assay: Induction of cell cycle arrest in human SET2 cells expressing JAK2 V617F mutant assessed as decrease in accumulation of cells at S-phase incubated for 24 hrs by PI staining based flow cytometry; format: functional
Outline: as §2

[16] = Cytotoxicity against human EPC cells derived from polycythemia vera patients assessed as inhibition of cell viability incubated for 48 hrs by CellTiterGlo assay; format: toxicity, cell-based
Outline: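 Erythroid progenitors expanded from PBMCs of PV patients or normal volunteers using a 2-step protocol. On day 12 of expansion, cells were exposed to compound for 48 h and viability was read by CellTiter-Glo. Day-12 cells were phenotyped by CD71/CD235A flow staining.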

[17] = test system: MOLM-13; assay: Antiproliferative activity against human MOLM-13 cells harboring FLT3-ITD mutant assessed as inhibition of cell viability incubated for 48 hrs by CellTiterGlo assay; format: functional, cell-based; details: MOLM-13, 48 h
Outline: as §1

[18] = test system: LNCaP; assay: Antiproliferative activity against human LNCaP cells assessed as inhibition of cell viability incubated for 48 hrs by CellTiterGlo assay; format: functional, cell-based
Outline: as §1

[19] = test system: MOLT-4; assay: Antiproliferative activity against human MOLT-4 cells assessed as inhibition of cell viability incubated for 48 hrs by CellTiterGlo assay; format: functional, cell-based; details: MOLT-4, 48 h
Outline: as §1

[20] = test system: Tyrosine-protein kinase JAK2 (Mus musculus), Q62120 [V617F]; assay: Inhibition of JAK2 V617F mutant transfected in mouse BaF3 cells assessed as increased JAK2 phosphorylation at Y1007/8 at 8 to 1000 nM incubated for 3 hrs by Western blotting analysis; format: cell-based; details: dose 8-1000 nM
[21] = test system: Karpas-1106P; assay: Antiproliferative activity against human KARPAS-1106P cells harboring JAK2 assessed as inhibition of cell viability incubated for 48 hrs by CellTiterGlo assay; format: functional, cell-based
Outline: as §1

[22] = test system: Mus musculus; assay: In vivo inhibition of JAK2 V617F mutant in SCID Beige mouse xenografted with human SET2 cells assessed as decreased STAT5 phosphorylation at Y694 at 75 to 150 mg/kg, po administered for 18 days and measured after 3 hrs by Western blotting analysis; format: functional, organism-based; details: dose 75-150 mg/kg, time 18.0 day
Outline: as §3

[23] = test system: BaF3; assay: Antiproliferative activity against mouse BaF3 cells harboring JAK2 V617F mutant assessed as inhibition of cell viability incubated for 48 hrs by CellTiterGlo assay; format: functional, cell-based; details: BaF3, 48 h
Outline: as §1

[24] = test system: CHL-1; assay: Antiproliferative activity against human CHL-1 cells assessed as inhibition of cell viability incubated for 48 hrs by CellTiterGlo assay; format: functional, cell-based; details: CHL-1, 48 h
Outline: as §1

[25] = Induction of apoptosis in human EPC cells derived from polycythemia vera patients assessed as activation of caspase-3/7 level incubated for 16 hrs; format: toxicity, cell-based; details: Homo sapiens, EPC

Sequence of Tyrosine-protein kinase JAK2 (Homo sapiens), O60674 [V617F] (O60674 whole entry V617F): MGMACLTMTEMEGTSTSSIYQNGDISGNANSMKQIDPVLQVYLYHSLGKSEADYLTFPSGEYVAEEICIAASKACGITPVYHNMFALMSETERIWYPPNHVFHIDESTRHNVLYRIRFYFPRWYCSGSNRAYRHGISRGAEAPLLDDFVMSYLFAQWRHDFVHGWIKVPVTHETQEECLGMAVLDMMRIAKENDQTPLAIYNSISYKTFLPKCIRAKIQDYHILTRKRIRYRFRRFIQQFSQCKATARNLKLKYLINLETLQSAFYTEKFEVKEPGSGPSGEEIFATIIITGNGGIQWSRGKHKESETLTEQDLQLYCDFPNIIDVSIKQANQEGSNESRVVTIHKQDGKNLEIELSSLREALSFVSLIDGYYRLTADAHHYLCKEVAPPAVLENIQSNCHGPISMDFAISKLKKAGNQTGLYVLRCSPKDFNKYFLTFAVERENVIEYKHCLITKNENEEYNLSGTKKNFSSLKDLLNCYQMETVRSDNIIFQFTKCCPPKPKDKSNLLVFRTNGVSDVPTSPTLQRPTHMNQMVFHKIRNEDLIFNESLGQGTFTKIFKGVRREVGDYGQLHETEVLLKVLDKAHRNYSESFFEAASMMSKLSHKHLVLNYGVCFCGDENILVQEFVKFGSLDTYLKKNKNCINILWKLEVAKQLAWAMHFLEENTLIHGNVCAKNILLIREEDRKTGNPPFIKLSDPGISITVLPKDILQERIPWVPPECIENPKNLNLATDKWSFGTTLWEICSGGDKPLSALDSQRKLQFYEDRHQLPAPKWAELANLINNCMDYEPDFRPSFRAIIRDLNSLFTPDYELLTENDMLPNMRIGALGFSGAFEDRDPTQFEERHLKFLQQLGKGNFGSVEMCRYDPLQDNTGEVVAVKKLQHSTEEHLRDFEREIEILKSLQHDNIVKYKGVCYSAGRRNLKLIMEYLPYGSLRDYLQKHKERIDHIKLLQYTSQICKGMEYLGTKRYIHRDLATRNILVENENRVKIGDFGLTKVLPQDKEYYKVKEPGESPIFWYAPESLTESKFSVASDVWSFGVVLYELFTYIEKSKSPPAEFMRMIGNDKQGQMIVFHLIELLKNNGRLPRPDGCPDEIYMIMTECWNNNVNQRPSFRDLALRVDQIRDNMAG
Sequence of Tyrosine-protein kinase JAK2 (Homo sapiens) (O60674 whole entry): as the sequence (O60674 whole entry V617F) above, with F617V counted along it
Sequence of Tyrosine-protein kinase JAK2 (Mus musculus), Q62120 [V617F] (Q62120 as listed by the source): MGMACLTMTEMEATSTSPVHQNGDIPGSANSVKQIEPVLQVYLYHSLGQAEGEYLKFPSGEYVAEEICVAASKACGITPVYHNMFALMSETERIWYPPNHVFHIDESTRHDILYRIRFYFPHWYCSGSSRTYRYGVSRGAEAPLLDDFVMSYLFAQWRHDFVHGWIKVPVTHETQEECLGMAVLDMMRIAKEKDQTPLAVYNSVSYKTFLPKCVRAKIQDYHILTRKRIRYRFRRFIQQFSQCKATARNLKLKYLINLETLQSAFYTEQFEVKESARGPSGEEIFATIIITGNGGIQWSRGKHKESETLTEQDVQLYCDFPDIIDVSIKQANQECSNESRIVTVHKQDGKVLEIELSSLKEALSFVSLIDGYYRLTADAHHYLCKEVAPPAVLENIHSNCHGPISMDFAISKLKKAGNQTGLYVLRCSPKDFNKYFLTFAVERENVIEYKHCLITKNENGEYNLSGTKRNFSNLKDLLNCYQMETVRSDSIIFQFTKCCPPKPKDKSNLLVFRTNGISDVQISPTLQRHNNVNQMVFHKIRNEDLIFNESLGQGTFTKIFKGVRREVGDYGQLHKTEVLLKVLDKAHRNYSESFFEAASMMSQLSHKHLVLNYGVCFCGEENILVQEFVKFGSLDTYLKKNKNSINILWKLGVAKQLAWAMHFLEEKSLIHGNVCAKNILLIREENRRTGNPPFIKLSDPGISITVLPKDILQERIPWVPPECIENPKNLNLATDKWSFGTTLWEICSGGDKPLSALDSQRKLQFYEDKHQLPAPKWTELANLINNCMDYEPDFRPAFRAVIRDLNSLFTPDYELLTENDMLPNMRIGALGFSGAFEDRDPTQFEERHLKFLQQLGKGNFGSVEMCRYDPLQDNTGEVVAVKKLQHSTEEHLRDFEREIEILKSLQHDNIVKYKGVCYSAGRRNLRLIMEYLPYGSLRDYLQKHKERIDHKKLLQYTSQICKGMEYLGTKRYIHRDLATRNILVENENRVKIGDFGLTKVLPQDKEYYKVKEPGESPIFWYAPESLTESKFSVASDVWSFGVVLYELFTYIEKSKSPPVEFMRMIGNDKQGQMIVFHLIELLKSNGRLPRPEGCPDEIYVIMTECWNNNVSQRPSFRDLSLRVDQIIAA

Question: What does the source list for `C1=N/C2=N/c3ccc(OCCN4CCCC4)c(c3)COC/C=C/COCc3cccc(c3)C(=C1)N2` [PACRITINIB]?
Answer: inhibition [1]: Dose-Dependent Effect; IC50 [2]: 2.04 µM; IC50 [3]: 0.853 µM; inhibition [4]: Active; IC50 [5]: 2.44 µM; IC50 [6]: 0.664 µM; inhibition in vivo at 75 mg/kg [7]: 40%; inhibition [8]: Dose-Dependent Effect; Activity [9]: Dose-Dependent Effect; IC50 [10]: 0.402 µM; inhibition [11]: Active; Activity [12]: Dose-Dependent Effect; inhibition [13]: Active; inhibition [14]: Active; Activity [15]: Dose-Dependent Effect; IC50 [16]: 0.26 µM; IC50 [17]: 0.067 µM; IC50 [18]: 0.917 µM; IC50 [19]: 0.75 µM; inhibition [20]: Active; IC50 [21]: 0.348 µM; Activity [22]: Active; IC50 [23]: 0.16 µM; IC50 [24]: 1.4 µM; EC50 [25]: 0.224 µM
